According to ChEMBL document CHEMBL1240529, “Synthesis, anti-inflammatory activity, and in vitro antitumor effect of a novel class of cyclooxygenase inhibitors: 4-(aryloyl)phenyl methyl sulfones” (J Med Chem, 2010):

Tests used:
Rattus norvegicus [1] = experiment: Antiinflammatory activity in Sprague-Dawley rat assessed as inhibition of carrageenan induced paw swelling at 70 mg/kg, po after 4 hrs
[2] = Cytotoxicity against human HDF cells assessed as inhibition of cell viability at 100 uM by MTT assay; type: cell-based; conditions: read-out: INH
Summary of the method: (§1)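 Cells were grown in MEM with 10% FBS and antibiotics at 37 °C, 5% CO2, plated at 2.0 × 10^4 cells/well and grown for 72 h. Compound or 0.1% DMSO was added, then MTT (5 mg/mL) for 3 h at 37 °C, read at 570 nm (690 nm blank). […] Inhibition = (DMSO control − treated)/control; two experiments in duplicate.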

Rattus norvegicus [3] = experiment: Antiinflammatory activity in Sprague-Dawley rat assessed as inhibition of carrageenan induced paw swelling at 70 mg/kg, po after 3 hrs
NCI-H460 = experiment: Cytotoxicity against human NCI-H460 cells assessed as inhibition of cell viability at 10 uM by MTT assay; type: functional
Summary of the method: as §1

K562 = experiment: Cytotoxicity against human K562 cells assessed as inhibition of cell viability at 10 uM by trypan blue dye exclusion
HT-29 = experiment: Cytotoxicity against human HT-29 cells by MTT assay; type: functional, cell-based
Summary of the method: as §1

[4] = target: T1, Prostaglandin G/H synthase 1 (Ovis aries, UniProt P05979); experiment: Inhibition of sheep COX1 by spectrophotometry
T1 sequence (P05979 whole entry): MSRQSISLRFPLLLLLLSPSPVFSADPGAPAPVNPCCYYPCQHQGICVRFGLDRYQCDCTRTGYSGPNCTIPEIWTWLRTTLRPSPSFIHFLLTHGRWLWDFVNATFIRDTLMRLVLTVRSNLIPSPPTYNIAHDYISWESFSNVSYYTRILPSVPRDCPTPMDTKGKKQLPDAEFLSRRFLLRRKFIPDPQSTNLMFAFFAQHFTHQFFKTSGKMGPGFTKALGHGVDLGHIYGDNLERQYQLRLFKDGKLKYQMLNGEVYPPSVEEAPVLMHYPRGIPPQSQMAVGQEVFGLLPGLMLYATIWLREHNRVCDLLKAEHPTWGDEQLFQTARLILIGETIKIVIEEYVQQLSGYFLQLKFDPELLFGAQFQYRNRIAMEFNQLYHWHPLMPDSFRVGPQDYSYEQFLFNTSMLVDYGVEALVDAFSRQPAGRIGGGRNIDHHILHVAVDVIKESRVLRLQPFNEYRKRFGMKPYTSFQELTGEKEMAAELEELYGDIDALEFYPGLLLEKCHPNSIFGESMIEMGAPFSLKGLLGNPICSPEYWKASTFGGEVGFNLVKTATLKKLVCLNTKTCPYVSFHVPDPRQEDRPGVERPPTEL

| SMILES | inhibition in vivo at 70 mg/kg (Rattus norvegicus [1]) | cytotoxicity at 100 µM [2] | inhibition in vivo at 70 mg/kg (Rattus norvegicus [3]) | inhibition at 10 µM (NCI-H460) | inhibition at 10 µM (K562) | IC50 (HT-29) | IC50 [4] |
| --- | --- | --- | --- | --- | --- | --- | --- |
| CC(C)Cc1ccc([C@H](C)C(=O)O)cc1 [DEXIBUPROFEN] | 23.9% | – | – | – | – | – | – |
| CS(=O)(=O)c1ccc(-n2ccc3ccccc32)cc1 | 46% | 34.3% | 48.7% | 12.2% | 16.6% | 85 µM | 78.7 µM |
| CS(=O)(=O)c1ccc(C(=O)c2ccn(-c3ccccc3F)c2)cc1 | – | 13.4% | – | 54.8% | 12.5% | 96.1 µM | 34.6 µM |
| Cn1cc(C(=O)c2ccc(S(C)(=O)=O)cc2)c2ccccc21 | – | 30.8% | – | 7% | 2.1% | 70.4 µM | 76.4 µM |
| CS(=O)(=O)c1ccc(-n2cccc2)cc1 | – | 28.9% | – | 3% | 1% | 146 µM | 86 µM |
| CS(=O)(=O)c1ccc(C(=O)c2cccs2)cc1 | 56% | 25.7% | 59.7% | 3% | 1% | 122 µM | – |
| CS(=O)(=O)c1ccc(C(=O)c2ccoc2)cc1 | 22.2% | 36.2% | 27% | 6% | 8.3% | 104 µM | 150 µM |
| CS(=O)(=O)c1ccc(C(=O)c2c[nH]c3ccccc23)cc1 | – | – | – | – | – | – | 26.7 µM |
| CC(C)[C@H](CO)Nc1nc(Nc2cccc(Cl)c2)c2ncn(C(C)C)c2n1 [PURVALANOLA] | – | 88.6% | – | 3.98% | 75.1% | > 100 µM | – |
| Cc1ccc(-c2cc(C(F)(F)F)nn2-c2ccc(S(N)(=O)=O)cc2)cc1 [CELECOXIB] | – | 92% | – | 9.75% | 38.8% | 45.5 µM | – |
| CS(=O)(=O)c1ccc(C2Oc3ccccc3-n3cccc32)cc1 (configuration not stated) | – | 12.3% | – | 6.6% | 13.5% | 100 µM | 177 µM |
| CS(=O)(=O)c1ccc(C(=O)c2ccc(Br)cc2)cc1 | 8.1% | 29.4% | 22% | 12.7% | 6.2% | 100 µM | 150 µM |
| CS(=O)(=O)c1ccc(-c2ccccn2)cc1 | 51.4% | – | 53.7% | – | – | – | 89.6 µM |
| CS(=O)(=O)c1ccc(N2CCN(c3ccc(F)cc3)CC2)cc1 | – | 36.1% | – | 3.1% | 17.7% | 65.8 µM | 80 µM |
| CS(=O)(=O)c1ccc(C(=O)c2ccsc2)cc1 | – | 31.2% | – | 2% | 14.6% | 75.7 µM | 144 µM |
| CS(=O)(=O)c1ccc(C(=O)c2cccn2-c2ccccc2F)cc1 | 4.4% | 45% | 13.7% | 13.3% | 2.1% | 34.1 µM | 183 µM |
| CS(=O)(=O)c1ccc(C(=O)c2ccco2)cc1 | 37.8% | 30.7% | 45.5% | 3% | 8.3% | 383 µM | 15.1 µM |
| CS(=O)(=O)c1ccc(Nc2ccc(F)cc2)cc1 | 32.6% | 37.4% | 41.9% | 1.8% | 13.5% | 130 µM | 141 µM |
| CS(=O)(=O)c1ccc(C(=O)c2ccc(F)cc2)cc1 | – | – | – | – | – | – | 107 µM |
